NRP1-CendR mod – alters CendR peptide binding to human NRP-1 | 360,000 tested, 0.85% active | inhibition, % at 25 µM | FAM-RPARPAR peptide binding to NRP-1, fluorescence polarization;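 active means inhibition or corrected inhibition above about 18%, plus a signal ratio from 0.5 to 1.5, limit read from the data, passing the limit was not always enough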
Myeloid diff MLP – promotes myeloid progenitor differentiation; ER-HoxA9 myeloid progenitors, lysozyme-GFP differentiation, flow cytometry; calls only at 10 µM; 360,000 tested, 1% active; AID 624256;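 active means normalized GFP-positive differentiation at or above the plate's own cutoff, the solvent-only control mean plus 3 SD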;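 further: cells exposed to compound for four days before flow analysis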
DAGLB inh – blocks human DAGLB lipase activity. Q8NCG7. HEK293T DAGLB membrane lysate, EnzChek fluorogenic substrate. inhibition, % at 5.17 µM. 340,000 tested, 0.059% active. AID 504411; in the data active means inhibition above about 34%;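 further: 0% = enzyme with vehicle and 100% = wells lacking enzyme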
Target sequence (Q8NCG7 whole entry, looked up): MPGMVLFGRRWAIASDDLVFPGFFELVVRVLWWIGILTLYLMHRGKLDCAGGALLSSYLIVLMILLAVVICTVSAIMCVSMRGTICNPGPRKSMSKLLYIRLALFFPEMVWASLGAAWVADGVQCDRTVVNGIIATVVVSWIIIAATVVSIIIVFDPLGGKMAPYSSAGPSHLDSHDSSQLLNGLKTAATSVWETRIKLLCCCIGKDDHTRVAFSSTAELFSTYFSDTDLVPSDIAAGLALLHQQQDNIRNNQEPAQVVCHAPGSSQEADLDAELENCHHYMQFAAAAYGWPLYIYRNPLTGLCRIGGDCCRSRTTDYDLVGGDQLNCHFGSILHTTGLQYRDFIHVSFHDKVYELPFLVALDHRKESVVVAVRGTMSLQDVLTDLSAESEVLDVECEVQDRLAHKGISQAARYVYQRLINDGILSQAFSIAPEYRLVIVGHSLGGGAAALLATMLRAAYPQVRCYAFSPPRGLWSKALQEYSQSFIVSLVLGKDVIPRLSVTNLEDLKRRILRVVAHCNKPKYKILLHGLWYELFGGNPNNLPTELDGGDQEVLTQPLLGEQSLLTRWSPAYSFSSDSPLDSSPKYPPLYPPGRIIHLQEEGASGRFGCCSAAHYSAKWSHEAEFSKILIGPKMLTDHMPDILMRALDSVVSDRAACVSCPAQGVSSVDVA
SENP1 FRET inh – SENP1 (human) catalytic domain inhibition; Q9P0U3; recombinant SENP1 catalytic domain, CyPet-SUMO1-YPet FRET cleavage; inhibition, % at 10 µM; 360,000 tested, 0.21% active; AID 624204;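 active means inhibition at least 30% at 10 µM, raw YFP signal under a set limit, fluorescence ratio 0.5 to 1.5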;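 further: 0% = enzyme with DMSO and 100% = no enzyme wells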
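Material: hSENP1 catalytic domain, recombinant; medium: Tris pH 8 with BME, BSA, NP40 and catalase; compound: single concentration of 10 µM compound, 0.5% DMSO final; technique: FRET read of cyan and yellow fluorescence; timing: 50 min enzyme reaction, room temperature, light-protected; reagent: SFCypet-SUMO1-SFYpet substrate at 25 nM; control set: no-enzyme low, enzyme-DMSO high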
beta cell repl – inducers of beta-cell replication in MIN6 cells; MIN6 cells proliferation, ATPlite luminescence, 48 h; cells starved in 0.2% serum; 100% = growth in 10% serum; proliferation, % at 10 µM; 330,000 tested, 0.29% active; AID 2380;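 active means compounds whose signal lies at least 3.5 SD above the mean of all wells on their plate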;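 further: 0% = DMSO-treated cells in low-serum medium and 100% = 10% serum control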
MT1-MMP act inh – blocks activation of human MT1-MMP | P50281 | HT1080 RFP-PRO-GFP cells, GFP/RFP ratio fluorescence, overnight; percent of plate control window, DMSO zero | GFP/RFP ratio change, % at 20 µM | 360,000 tested, 0.061% active | AID 651647;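 active means GFP/RFP ratio change of at least 30% with cell ATP level not reduced by more than half and red fluorescence within 50% of control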
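Test system: HT1080 cells expressing an RFP-PRO-GFP fluorescent reporter construct / Compound dosing: single-point 20 µM compound, 1% DMSO / Schedule: cells overnight before dosing, compound overnight, 37 °C, 5% CO2 / Evaluation: GFP/RFP fluorescence ratio / Control set: DMSO and RFP-L50D-GFP cell wells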
Numbers without * were called inactive; i = inactive; u = inconclusive; x = not tested or not shown; + = active, no number; ! = not active in a repeat. An excerpt weighted towards active compounds, which were near 2.4% of everything screened.

SMILES | NRP1-CendR mod | Myeloid diff MLP | DAGLB inh | SENP1 FRET inh | beta cell repl | MT1-MMP act inh
CC(C)(C)c1cc(CCC(=O)NCCc2ccccn2)cc(C(C)(C)C)c1O | 12 | i | 1 | 1 | -4 | -1
Cc1noc(C)c1S(=O)(=O)Nc1ccc(C(C)C)cc1 | 18* | i | -2 | 3 | -1 | 2
CCO[C@@H]1OC(C(=O)NCc2ccccc2)=C[C@H](c2ccccc2)[C@H]1CCCO | 8 | i | -4 | 2 | -5 | 7
Cc1cc(NC(=O)CCC(=O)N(c2ccccc2)C(C(=O)NC2CCCC2)c2cccs2)no1 (stereo unspecified) | 20* | i | -3 | -2 | -1 | 5
CC(/C=N/n1c(COc2ccccc2)n[nH]c1=S)=C\c1ccco1 | -25 | i | 2 | -8 | 3 | 0
CC1CCCC(C)N1C(=O)Cn1cc(C#N)c2ccccc21 (stereo unspecified) | 1 | i | x | 2 | -4 | 5
COc1ccc(/C=C2\SC(=S)N(CCCC(=O)N3CCCCC3CCO)C2=O)cc1 (stereo unspecified) | 0 | + | 0 | -14 | -3 | -3
Cc1nn2c(COc3ccc(NC(=O)c4ccccc4Cl)cc3)nnc2c2ccccc12 | -10 | + | 2 | 1 | 0 | -3
CN(C)C(CNC(=O)CCc1nc2cc(Cl)ccc2n(Cc2ccccc2)c1=O)c1ccccc1 (stereo unspecified) | -17 | i | 0 | -13 | -6 | -10
O=C(NCCCN1CCOCC1)c1ccc2c(=O)n(-c3ccc(F)c(Cl)c3)c(=S)[nH]c2c1 | 24* | i | -2 | -1 | -3 | 2
CCCNC(=O)Cn1c(=O)/c(=C\c2ccc(-c3cccc([N+](=O)[O-])c3)o2)s/c1=C\C(=O)C(C)(C)C | 121 | + | 1 | -25 | -2 | -51
COC(C[C@H]1O[C@H]1[C@@H](O)[C@@H](C)OCc1ccccc1)OC | 20* | i | 0 | 1 | -2 | -2
COc1cccc(NC(=O)Nc2ccncc2)c1 | -1 | i | 2 | 1 | -3 | 1
CCCCN(C(=O)C1CCN(C(=O)c2ccccc2C)CC1)c1c(N)n(CCCC)c(=O)[nH]c1=O | 7 | + | 5 | -1 | -2 | 1
COc1cc(N(Cc2ccccc2)Cc2ccccc2)c2ncn(C(C)C)c2c1 | 5 | i | -5 | -2 | -7 | -4
Cc1cc(NC(=O)Nc2cc(Cl)ccc2C)no1 | 20* | i | -1 | 0 | 6 | 0
Cc1ccc(S(=O)(=O)N2CCCCC2)cc1NC(=O)C1CC(=O)N(c2ccc3c(c2)OCCO3)C1 (stereo unspecified) | 7 | i | -1 | 1 | -3 | 0
Cc1cc(/C=C2\SC(=S)N(Cc3ccco3)C2=O)c(C)n1-c1cccnc1 | -40 | + | -4 | -19 | x | -199
O=C(COC(=O)C12CC3CC(CC(Cl)(C3)C1)C2)Nc1ccc2[nH]c(=O)[nH]c2c1 | 1 | i | 3 | 0 | -1 | 1
Cc1ccc(NS(=O)(=O)c2ccc(OCC(=O)N3CCOCC3)cc2)cc1 | -5 | i | 4 | 1 | -1 | 1
CC1(C(=O)NCC2CC2)Cc2c(-c3cccc(C(F)(F)F)c3)ccnc2O1 (stereo unspecified) | 35* | i | x | -1 | x | -11
O=C(Nc1cc(-c2ccccc2)[nH]n1)c1ccccc1 | 25* | u | 3 | -2 | -3 | -1
CCOc1ccc(NS(=O)(=O)c2ccc3c(c2)CCN3C(C)=O)cc1 | 3 | + | 1 | 1 | 2 | 2
CCN1CCN(C(=O)CN(CC)S(=O)(=O)c2ccc(F)cc2)CC1 | 3 | i | 2 | 0 | -1 | -1
Nc1cc(S(=O)(=O)O)cc([N+](=O)[O-])c1O | 28* | i | -1 | 4 | -1 | -1
SMILES | NRP1-CendR mod | Myeloid diff MLP | DAGLB inh | SENP1 FRET inh | beta cell repl | MT1-MMP act inh
CCOc1ccc(C(=O)NC(C(=O)NCc2ccccc2OC)C(C)C)cc1 (stereo unspecified) | 3 | i | -7 | 0 | -2 | -18
CC1=CC(C)C2(CO)COC(c3cccnc3)C1C2C (stereo unspecified) | 27* | i | -2 | 1 | 4 | -1
CCCCN(CCCC)C(=O)CSc1nnc(-c2cc(OC)c(OC)c(OC)c2)o1 | -10 | i | -3 | 2 | -5 | 2
Cc1ccc(NC(=O)/C(=C\c2cccc(Br)c2)NC(=O)c2ccco2)cc1 | 4 | i | 1 | -27 | -1 | 3
COc1cccc(NC(=O)CN(C)C(=O)c2cccc(NS(=O)(=O)c3ccccc3)c2)c1 | 30* | i | -1 | 2 | 4 | 2
CC(=O)N1CCCN(Cc2cn(-c3cccc(C)c3)nc2-c2cccc(F)c2)CC1 | -26 | i | 0 | -1 | -4 | 5
Cc1ccc(NC(=O)CCCC(=O)O)c(Br)c1 | -9 | i | -1 | 3 | -2 | 4
Cc1cc(C)c(C#N)c(SCC(=O)c2ccccc2)n1 | 5 | i | -3 | -17 | 1 | 3
COc1ccc(-c2oc3ccc(N4CCOCC4)cc3c2C#Cc2ccc(N)cc2)cc1 | -19 | + | 3 | -58 | -9 | 1
N#C/C(=C/C1=C(N2CCOCC2)C(=C/c2ccc(Cl)cc2Cl)/CC1)C(=O)Nc1ccccc1F | -91 | + | 1 | 68 | x | 17
Cc1ccc(S(=O)(=O)Oc2ccc(N3C(=O)C4C5CCC(C5)C4C3=O)cc2)cc1 (stereo unspecified) | 24* | i | -1 | 2 | -3 | -2
COc1ccc(Cl)cc1NC(=O)CSc1nc(NS(=O)(=O)c2ccc(C)cc2)cc(=O)[nH]1 | 13 | + | -5 | 2 | -2 | 7
O=C(O)CCSSCCC(=O)O | 4 | i | -1 | -1 | 1 | -1
CC(C)c1ccc(C(=O)OCC(=O)c2c(N)n(C)c(=O)n(C)c2=O)cc1 | 9 | i | 2 | 0 | -1 | 7
CCN(CC)c1ccc(/C=C2\C(=N)N3N=C(CC(=O)N4CCOCC4)SC3=NC2=O)cc1 | 136 | + | -3 | -21 | 0 | -42
O=C(CSc1nnc(CN2CCOCC2)n1-c1ccc(Cl)cc1)Nc1cc(Cl)ccc1O | 21* | i | 2 | 2 | -1 | 3
COc1cc(-c2cc(-c3ccc(N)cc3)[nH]c(=O)c2C#N)cc(OC)c1OC | 87 | + | -5 | -35 | -3 | -72
COC(=O)C1=C(COc2ccccc2)NC(=O)NC1c1ccc(Br)cc1 (stereo unspecified) | 17 | i | 1 | 0 | -9 | 7

High-throughput results: PubChem BioAssay, several laboratories
